Results: ChEMBL document CHEMBL3627671, “Novel derivatives of nitro-substituted salicylic acids: Synthesis, antimicrobial activity and cytotoxicity” (Bioorg Med Chem, 2015)

Key:
Lichtheimia corymbifera [1] = assay: Antifungal activity against Absidia corymbifera 272 after 24 hrs by microdilution broth method; type: functional; details: Lichtheimia corymbifera, 272, 24 h
In short: (§1)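 CLSI M27-A3 broth microdilution in RPMI 1640 with glutamine, buffered to pH 7.0 with MOPS; DMSO diluent. Yeast inoculum 5 × 10^3 ± 0.2 CFU/mL. Moulds grown on Sabouraud agar 3–10 days before spore harvest, final inoculum 0.5-5 × 10^4 CFU/mL, checked in a Bürker chamber. Incubated dark, humid, 35 °C, read at 24 and 48 h visually and at 540 nm. MIC taken as ≥80% (yeasts) or ≥50% (filamentous) growth reduction versus control.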

Trichosporon asahii [2] = assay: Antifungal activity against Trichosporon asahii 1188 after 24 hrs by microdilution broth method; type: functional; details: Trichosporon asahii, 1188, 24 h; in short: as §1
[3] = system: Staphylococcus epidermidis; assay: Antibacterial activity against Staphylococcus epidermidis H 6966/08 after 24 hrs by microdilution broth method; type: functional; details: H 6966/08, 24 h
In short: (§2)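 Mueller-Hinton broth microdilution (modified M07-A07), pH 7.4 (±0.2). Compounds dissolved in DMSO, tested at final 500 to 0.49 µmol/L. Inoculum in sterile water matched to 0.5 McFarland. Incubated in the dark, humid atmosphere, 35 °C, read at 24 and 48 h visually and at 540 nm. MIC taken as ≥95% growth reduction (IC95) versus control.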

Mycobacterium avium [4] = assay: Antimycobacterial activity against Mycobacterium avium 330/80 after 14 days; type: functional; details: 330/80, 336 h
Pichia kudriavzevii [5] = assay: Antifungal activity against Candida krusei E28 after 24 hrs by microdilution broth method; type: functional; details: E28, 24 h; in short: as §1
Klebsiella pneumoniae [6] = assay: Antibacterial activity against ESBL-positive Klebsiella pneumoniae J 14368/08 after 24 hrs by microdilution broth method; type: functional; details: J 14368/08, 24 h; in short: as §2
[7] = Selectivity index, ratio of CI50 for human HepG2 cells to MIC100 for Mycobacterium tuberculosis H37Rv 331/88
[8] = system: Trichophyton mentagrophytes; assay: Antifungal activity against Trichophyton mentagrophytes 445 after 48 hrs by microdilution broth method; type: functional; details: Trichophyton mentagrophytes, 445, 48 h
Mycobacterium kansasii [9] = assay: Antimycobacterial activity against Mycobacterium kansasii 6509/96 after 14 days; type: functional; details: 6509/96, 336 h
In short: (§3)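 Šula's semisynthetic medium micromethod at 37 °C, read after 7, 14 and 21 days. The 1.0 McFarland suspension was diluted 10^-4. MIC determined. 6509/96 is a clinical isolate.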

Mycobacterium kansasii [10] = assay: Antimycobacterial activity against Mycobacterium kansasii 6509/96 after 21 days; type: functional; details: 6509/96, 504 h; in short: as §3
HepG2 = assay: Cytotoxicity against human HepG2 cells after 24 hrs […]; type: cell-based; details: HepG2, 24 h
Klebsiella pneumoniae [11] = assay: Antibacterial activity against Klebsiella pneumoniae D 11750/08 after 24 hrs by microdilution broth method; type: functional; details: D 11750/08, 24 h; in short: as §2
[12] = system: Mycobacterium tuberculosis; assay: Antimycobacterial activity against Mycobacterium tuberculosis H37Rv 331/88 after 14 days; type: functional; details: H37Rv 331/88, 336 h
Trichosporon asahii [13] = assay: Antifungal activity against Trichosporon asahii 1188 after 48 hrs by microdilution broth method; type: functional; details: Trichosporon asahii, 1188, 48 h; in short: as §1
Candida albicans [14] = assay: Antifungal activity against Candida albicans ATCC 44859 after 48 hrs by microdilution broth method; type: functional; details: ATCC 44859, 48 h; in short: as §1
Mycobacterium kansasii [15] = assay: Antimycobacterial activity against Mycobacterium kansasii 235/80 after 14 days; type: functional; details: 235/80, 336 h; in short: as §3
Staphylococcus aureus [16] = assay: Antibacterial activity against Staphylococcus aureus CCM 4516/08 after 48 hrs by microdilution broth method; type: functional; details: CCM 4516/08, 48 h
Mycobacterium avium [17] = assay: Antimycobacterial activity against Mycobacterium avium 330/80 after 21 days; type: functional; details: 330/80, 504 h
Pseudomonas aeruginosa [18] = assay: Antibacterial activity against Pseudomonas aeruginosa CCM 1961 after 48 hrs by microdilution broth method; type: functional; details: CCM 1961, 48 h; in short: as §2
Candida albicans [19] = assay: Antifungal activity against Candida albicans ATCC 44859 after 24 hrs by microdilution broth method; type: functional; details: ATCC 44859, 24 h; in short: as §1
[20] = system: Mycobacterium tuberculosis; assay: Antimycobacterial activity against Mycobacterium tuberculosis H37Rv 331/88 after 21 days; type: functional; details: H37Rv 331/88, 504 h
Candida tropicalis [21] = assay: Antifungal activity against Candida tropicalis 156 after 48 hrs by microdilution broth method; type: functional; details: Candida tropicalis, 156, 48 h; in short: as §1
Klebsiella pneumoniae [22] = assay: Antibacterial activity against ESBL-positive Klebsiella pneumoniae J 14368/08 after 48 hrs by microdilution broth method; type: functional; details: J 14368/08, 48 h; in short: as §2
Enterococcus sp. [23] = assay: Antibacterial activity against Enterococcus sp. J 14365/08 after 24 hrs by microdilution broth method; type: functional; details: J 14365/08, 24 h; in short: as §2
Candida tropicalis [24] = assay: Antifungal activity against Candida tropicalis 156 after 24 hrs by microdilution broth method; type: functional; details: Candida tropicalis, 156, 24 h; in short: as §1
Staphylococcus aureus [25] = assay: Antibacterial activity against methicillin-resistant Staphylococcus aureus H 5996/08 after 24 hrs by microdilution broth method; type: functional; details: H 5996/08, 24 h
Enterococcus sp. [26] = assay: Antibacterial activity against Enterococcus sp. J 14365/08 after 48 hrs by microdilution broth method; type: functional; details: J 14365/08, 48 h; in short: as §2
Klebsiella pneumoniae [27] = assay: Antibacterial activity against Klebsiella pneumoniae D 11750/08 after 48 hrs by microdilution broth method; type: functional; details: D 11750/08, 48 h; in short: as §2
[28] = system: Trichophyton mentagrophytes; assay: Antifungal activity against Trichophyton mentagrophytes 445 after 24 hrs by microdilution broth method; type: functional; details: Trichophyton mentagrophytes, 445, 24 h
Mycobacterium kansasii [29] = assay: Antimycobacterial activity against Mycobacterium kansasii 6509/96 after 7 days; type: functional; details: 6509/96, 168 h; in short: as §3
Mycobacterium kansasii [30] = assay: Antimycobacterial activity against Mycobacterium kansasii 235/80 after 7 days; type: functional; details: 235/80, 168 h; in short: as §3
Escherichia coli [31] = assay: Antibacterial activity against Escherichia coli CCM4517 after 48 hrs by microdilution broth method; type: functional; details: CCM4517, 48 h; in short: as §2
Nakaseomyces glabratus [32] = assay: Antifungal activity against Candida glabrata 20/I after 24 hrs by microdilution broth method; type: functional; in short: as §1
Escherichia coli [33] = assay: Antibacterial activity against Escherichia coli CCM4517 after 24 hrs by microdilution broth method; type: functional; details: CCM4517, 24 h; in short: as §2
Mycobacterium kansasii [34] = assay: Antimycobacterial activity against Mycobacterium kansasii 235/80 after 21 days; type: functional; details: 235/80, 504 h; in short: as §3
Pichia kudriavzevii [35] = assay: Antifungal activity against Candida krusei E28 after 48 hrs by microdilution broth method; type: functional; details: E28, 48 h; in short: as §1
Aspergillus fumigatus [36] = assay: Antifungal activity against Aspergillus fumigatus 231 after 24 hrs by microdilution broth method; type: functional; details: Aspergillus fumigatus, 231, 24 h; in short: as §1
Pseudomonas aeruginosa [37] = assay: Antibacterial activity against Pseudomonas aeruginosa CCM 1961 after 24 hrs by microdilution broth method; type: functional; details: CCM 1961, 24 h; in short: as §2
Aspergillus fumigatus [38] = assay: Antifungal activity against Aspergillus fumigatus 231 after 48 hrs by microdilution broth method; type: functional; details: Aspergillus fumigatus, 231, 48 h; in short: as §1
Nakaseomyces glabratus [39] = assay: Antifungal activity against Candida glabrata 20/I after 48 hrs by microdilution broth method; type: functional; in short: as §1
[40] = system: Staphylococcus epidermidis; assay: Antibacterial activity against Staphylococcus epidermidis H 6966/08 after 48 hrs by microdilution broth method; type: functional; details: H 6966/08, 48 h; in short: as §2
Staphylococcus aureus [41] = assay: Antibacterial activity against methicillin-resistant Staphylococcus aureus H 5996/08 after 48 hrs by microdilution broth method; type: functional; details: H 5996/08, 48 h
Staphylococcus aureus [42] = assay: Antibacterial activity against Staphylococcus aureus CCM 4516/08 after 24 hrs by microdilution broth method; type: functional; details: CCM 4516/08, 24 h
Lichtheimia corymbifera [43] = assay: Antifungal activity against Absidia corymbifera 272 after 48 hrs by microdilution broth method; type: functional; details: Lichtheimia corymbifera, 272, 48 h; in short: as §1

O=C(Nc1cccc(C(F)(F)F)c1)c1ccc([N+](=O)[O-])cc1O
8 µM: MIC [12] | MIC [20] | MIC (Mycobacterium kansasii [29]) | MIC (Mycobacterium kansasii [30])
0.35: Selectivity Index [7]
7.81 µM: MIC [40]
> 500 µM: MIC (Klebsiella pneumoniae [6]) | MIC [8] | MIC (Candida albicans [14]) | MIC (Pseudomonas aeruginosa [18]) | MIC (Candida albicans [19]) | MIC (Candida tropicalis [21]) | MIC (Klebsiella pneumoniae [22]) | MIC (Candida tropicalis [24]) | MIC [28] | MIC (Nakaseomyces glabratus [32]) | MIC (Pichia kudriavzevii [35]) | MIC (Pseudomonas aeruginosa [37]) | MIC (Aspergillus fumigatus [38]) | MIC (Nakaseomyces glabratus [39]) | MIC (Lichtheimia corymbifera [43])
1.95 µM: MIC [3] | MIC (Staphylococcus aureus [25]) | MIC (Staphylococcus aureus [41])
250 µM: MIC (Pichia kudriavzevii [5]) | MIC (Trichosporon asahii [13]) | MIC (Enterococcus sp. [23])
500 µM: MIC (Lichtheimia corymbifera [1]) | MIC (Klebsiella pneumoniae [11]) | MIC (Enterococcus sp. [26]) | MIC (Klebsiella pneumoniae [27]) | MIC (Escherichia coli [31]) | MIC (Escherichia coli [33]) | MIC (Aspergillus fumigatus [36])
16 µM: MIC (Mycobacterium kansasii [9]) | MIC (Mycobacterium kansasii [10]) | MIC (Mycobacterium kansasii [15]) | MIC (Mycobacterium kansasii [34])
2.8 µM: IC50 (HepG2)
62.5 µM: MIC (Trichosporon asahii [2]) | MIC (Mycobacterium avium [4]) | MIC (Mycobacterium avium [17])
3.9 µM: MIC (Staphylococcus aureus [16]) | MIC (Staphylococcus aureus [42])

O=C(Nc1ccc(C(F)(F)F)cc1)c1ccc([N+](=O)[O-])cc1O
4 µM: MIC (Mycobacterium kansasii [15]) | MIC [20] | MIC (Mycobacterium kansasii [29])
1.2 µM: IC50 (HepG2)
2 µM: MIC [12] | MIC (Mycobacterium kansasii [30])
0.3: Selectivity Index [7]
32 µM: MIC (Mycobacterium avium [4]) | MIC (Mycobacterium avium [17])
125 µM: MIC [8] | MIC (Nakaseomyces glabratus [32]) | MIC (Pichia kudriavzevii [35])
1.95 µM: MIC [3] | MIC (Staphylococcus aureus [25]) | MIC (Staphylococcus aureus [41])
250 µM: MIC (Candida albicans [14]) | MIC (Candida albicans [19]) | MIC (Candida tropicalis [21]) | MIC (Enterococcus sp. [23]) | MIC (Candida tropicalis [24]) | MIC (Enterococcus sp. [26]) | MIC (Nakaseomyces glabratus [39])
31.2 µM: MIC (Lichtheimia corymbifera [1]) | MIC (Trichosporon asahii [2]) | MIC (Trichosporon asahii [13]) | MIC (Aspergillus fumigatus [36]) | MIC (Aspergillus fumigatus [38])
62.5 µM: MIC (Pichia kudriavzevii [5]) | MIC [28] | MIC (Lichtheimia corymbifera [43])
500 µM: MIC (Klebsiella pneumoniae [6]) | MIC (Klebsiella pneumoniae [11]) | MIC (Klebsiella pneumoniae [22]) | MIC (Klebsiella pneumoniae [27]) | MIC (Escherichia coli [31]) | MIC (Escherichia coli [33])
8 µM: MIC (Mycobacterium kansasii [9]) | MIC (Mycobacterium kansasii [10]) | MIC (Mycobacterium kansasii [34])
> 500 µM: MIC (Pseudomonas aeruginosa [18]) | MIC (Pseudomonas aeruginosa [37])
7.81 µM: MIC (Staphylococcus aureus [16]) | MIC [40] | MIC (Staphylococcus aureus [42])
